Test results as given in ChEMBL document CHEMBL2417366, “Synthesis of novel isothiazolopyridines and their in vitro evaluation against Mycobacterium and Propionibacterium acnes” (Bioorg Med Chem, 2013).
≈ marks a conversion by molar mass, not a printed value. Calls of active or inactive are those of the source. The calls are words filed in the database; no cut-off is given here.

Experiments:
Cutibacterium acnes [1] = assay: Antibacterial activity against Propionibacterium acnes PCM 2400 assessed as growth inhibition up to 250 ug/mL after 48 hrs by microplate Alamar blue assay; type: functional, organism-based
[2] = system: Mycobacterium tuberculosis; assay: Antibacterial activity against Mycobacterium tuberculosis H37Rv assessed as growth inhibition up to 250 ug/mL by BACTEC 460 radiometric assay; type: functional, organism-based
Cutibacterium acnes [3] = assay: Antibacterial activity against Propionibacterium acnes PCM 2400 assessed as growth inhibition after 48 hrs by microplate Alamar blue assay; type: functional; details: PCM 2400, 48 h
[4] = system: Mycolicibacterium fortuitum; assay: Antibacterial activity against Mycobacterium fortuitum PCM 672 assessed as growth inhibition after 48 hrs by microplate Alamar blue assay; type: functional; details: PCM 672, 48 h
Procedure, shortened: (§1)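 M. fortuitum PCM 672 pre-grown in liquid 79 medium at 37°C for 24 h under aerobic conditions, then diluted to about 2 x 10^5 cfu/mL. Compounds were DMSO stocks (1 mg/mL) diluted in medium, tested at 0.97-250 µg/mL. Incubated at 37°C for 48 h, then Alamar Blue plus 20% Tween 80 added for 2 h more. Read by fluorescence. MIC was the lowest concentration preventing the blue-to-pink change (≥90% growth inhibition). Run two or three times; means and standard error reported.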

Cutibacterium acnes [5] = assay: Induction of Propionibacterium acnes PCM 2400 replication at 0.97 to 250 ug/mL after 48 hrs by microplate Alamar blue assay relative to control; type: organism-based
Vero = assay: Cytotoxicity against African green monkey Vero cells; type: cell-based; details: Chlorocebus sabaeus
Procedure, shortened: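 VERO cells were exposed to serially diluted compound, starting at 10 x MIC where solubility in culture medium allowed. IC50 was determined, and the selectivity index was taken as VERO IC50 divided by the M. tuberculosis H37Rv MIC.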

[6] = Selectivity index, ratio of IC50 for African green monkey Vero cells to MIC99 for Mycobacterium tuberculosis H37Rv; type: functional
Procedure, shortened: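 Cytotoxicity was measured in VERO cells by serial dilution starting at 10× MIC where solubility in culture medium allowed, giving an IC50. SI = VERO IC50 ÷ MIC (99% inhibition) against M. tuberculosis H37Rv from the BACTEC 460 radiometric assay.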

[7] = system: Mycobacterium tuberculosis; assay: Antibacterial activity against Mycobacterium tuberculosis H37Rv assessed as growth inhibition by BACTEC 460 radiometric assay; type: functional
Procedure, shortened: (§2)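 Serial dilutions started at 6.25 μg/mL against H37Rv in BACTEC 12B medium, read on the BACTEC 460 radiometric system. MIC was taken as the lowest concentration inhibiting 99% of the inoculum.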

[8] = system: Mycobacterium tuberculosis; assay: Antibacterial activity against Mycobacterium tuberculosis H37Rv assessed as growth inhibition at 6.25 ug/mL by BACTEC 460 radiometric assay relative to control; type: functional; details: read-out: GI
Procedure, shortened: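 M. tuberculosis H37Rv grown in BACTEC 12B medium and tested once at 6.25 μg/mL in a primary screen. Growth was read radiometrically on the BACTEC 460 system and reported as % inhibition.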

[9] = system: Mycolicibacterium fortuitum; assay: Induction of Mycobacterium fortuitum PCM 672 replication at 0.97 to 250 ug/mL after 48 hrs by microplate Alamar blue assay relative to control; type: organism-based; procedure, shortened: as §1
[10] = system: Mycobacterium tuberculosis; assay: Antibacterial activity against Mycobacterium tuberculosis assessed as growth inhibition; type: functional
[11] = system: Mycolicibacterium fortuitum; assay: Antibacterial activity against Mycobacterium fortuitum PCM 672 assessed as growth inhibition up to 250 ug/mL after 48 hrs by microplate Alamar blue assay; type: functional, organism-based; procedure, shortened: as §1
Mycobacterium avium [12] = assay: Antibacterial activity against Mycobacterium avium assessed as growth inhibition; type: functional
[13] = system: Mycolicibacterium fortuitum; assay: Bacteriostatic activity against Mycobacterium fortuitum PCM 672 at 0.97 to 250 ug/mL after 48 hrs by microplate Alamar blue assay relative to control; type: functional; procedure, shortened: as §1
Mycobacterium avium [14] = assay: Antibacterial activity against Mycobacterium avium assessed as growth inhibition at 2 ug/mL relative to control; type: functional; details: read-out: GI
Mycobacterium avium [15] = assay: Antibacterial activity against Mycobacterium avium assessed as growth inhibition at 12.5 ug/mL relative to control; type: functional, organism-based
Cutibacterium acnes [16] = assay: Bacteriostatic activity against Propionibacterium acnes PCM 2400 at 0.97 to 250 ug/mL after 48 hrs by microplate Alamar blue assay relative to control; type: functional
[17] = system: Mycobacterium tuberculosis; assay: Antibacterial activity against Mycobacterium tuberculosis H37Rv assessed as growth inhibition at 0.125 ug/mL by BACTEC 460 radiometric assay relative to control; type: functional; details: read-out: GI
[18] = system: Mycobacterium tuberculosis; assay: Antibacterial activity against Mycobacterium tuberculosis H37Rv assessed as growth inhibition; type: functional; details: for MIC: Mycobacterium tuberculosis, H37Rv; procedure, shortened: as §2
Cutibacterium acnes [19] = assay: Induction of Propionibacterium acnes PCM 2400 replication at 15.6 ug/mL after 48 hrs by microplate Alamar blue assay relative to control; type: organism-based
Cutibacterium acnes [20] = assay: Induction of Propionibacterium acnes PCM 2400 replication at 3.9 to 15.6 ug/mL after 48 hrs by microplate Alamar blue assay relative to control; type: organism-based
[21] = system: Mycolicibacterium fortuitum; assay: Induction of Mycobacterium fortuitum PCM 672 replication at 15.6 to 31.25 ug/mL after 48 hrs by microplate Alamar blue assay relative to control; type: organism-based; procedure, shortened: as §1

## Cc1cc(C)c2c(=O)n(CN(Cc3ccccc3Cl)Cn3sc4nc(C)cc(C)c4c3=O)sc2n1
Cutibacterium acnes [1]
  growth inhibition (GI): inactive
[2]
  growth inhibition (GI): inactive

## COc1ccccc1CN(Cn1sc2nc(C)cc(C)c2c1=O)Cn1sc2nc(C)cc(C)c2c1=O
Cutibacterium acnes [1]
  growth inhibition (GI): inactive
[2]
  growth inhibition (GI): inactive
Cutibacterium acnes [3]
  MIC50: 38 µg/mL (≈ 72.8 µM)
[4]
  MIC50: < 1 µg/mL
  MIC90: < 1 µg/mL

## COc1ccc(CN(Cn2sc3nc(C)cc(C)c3c2=O)Cn2sc3nc(C)cc(C)c3c2=O)cc1
Cutibacterium acnes [5]
  Activity: 10%
[2]
  growth inhibition (GI): inactive

## NNC(=O)c1ccncc1 [ISONIAZID]
[4]
  MIC50: 0.322 µg/mL (≈ 2.35 µM)
  MIC90: > 250 µg/mL

## Cc1cc(C)c2c(=O)n(CC(O)CN3CCC(Cc4ccccc4)CC3)sc2n1 (stereo not drawn)
Vero
  IC50: 1.6 µg/mL (≈ 3.89 µM)
[6]
  Selectivity Index: 0.25
[7]
  MIC99: 6.25 µg/mL (≈ 15.2 µM)
[8]
  inhibition of growth at 6.25 µg/mL: 100%

## CCNC(=O)OCCOc1nsc2nc(C)cc(C)c12
Cutibacterium acnes [1]
  growth inhibition (GI): inactive
[9]
  Activity: 10%
Cutibacterium acnes [3]
  MIC50: 184 µg/mL (≈ 623 µM)
[8]
  inhibition of growth at 6.25 µg/mL: 6%

## Cc1cc(C)c2c(=O)n(CCN3CCN(c4ccc([N+](=O)[O-])cc4)CC3)sc2n1
[10]
  MIC: < 1 µg/mL
[11]
  growth inhibition (GI): inactive
Mycobacterium avium [12]
  MIC: < 1 µg/mL
[13]
  inhibition (INH): 40%
Cutibacterium acnes [3]
  MIC50: < 1 µg/mL
  MIC90: < 1 µg/mL

## CC[C@H]1OC(=O)[C@H](C)[C@@H](O[C@H]2C[C@@](C)(OC)[C@@H](O)[C@H](C)O2)[C@H](C)[C@@H](O[C@@H]2O[C@H](C)C[C@H](N(C)C)[C@H]2O)[C@](C)(OC)C[C@@H](C)C(=O)[C@H](C)[C@@H](O)[C@]1(C)O [CLARITHROMYCIN]
Mycobacterium avium [14]
  inhibition of growth at 2 µg/mL: 98%

## Cc1cc(C)c2c(=O)n(CC(O)CN3CCN(c4cccc(C(F)(F)F)c4)CC3)sc2n1 (stereo not drawn)
Mycobacterium avium [15]
  growth inhibition (GI): inactive
Vero
  IC50: 4.2 µg/mL (≈ 9 µM)
[6]
  Selectivity Index: 2.69
[7]
  MIC99: 1.56 µg/mL (≈ 3.34 µM)
[8]
  inhibition of growth at 6.25 µg/mL: 100%

## Cc1cc(C)c2c(OCCOC(=O)NC(C)(C)C)nsc2n1
[8]
  inhibition of growth at 6.25 µg/mL: 16%

## Cc1cc(C)c2c(=O)n(CN(Cc3ccccn3)Cn3sc4nc(C)cc(C)c4c3=O)sc2n1
Cutibacterium acnes [16]
  inhibition (INH): 36%
Cutibacterium acnes [1]
  growth inhibition (GI): inactive
[8]
  inhibition of growth at 6.25 µg/mL: 4%

## CO[C@H]1/C=C/O[C@@]2(C)Oc3c(C)c(O)c4c(O)c(c(/C=N/N5CCN(C)CC5)c(O)c4c3C2=O)NC(=O)/C(C)=C\C=C\[C@H](C)[C@H](O)[C@@H](C)[C@@H](O)[C@@H](C)[C@H](OC(C)=O)[C@@H]1C [RIFAMPIN]
Vero
  IC50: 58 µg/mL (≈ 70.5 µM)
[7]
  MIC99: 0.125 µg/mL (≈ 0.152 µM)
[17]
  inhibition of growth at 0.125 µg/mL: 98%

## CCNC(=O)OCCn1sc2nc(C)cc(C)c2c1=O
Cutibacterium acnes [1]
  growth inhibition (GI): inactive
Cutibacterium acnes [3]
  MIC50: 6.9 µg/mL (≈ 23.4 µM)
[8]
  inhibition of growth at 6.25 µg/mL: 17%

## Cc1cc(C)c2c(=O)n(CO)sc2n1
[18]
  growth inhibition (GI): 65%
  MIC: 12.5 µg/mL (≈ 59.5 µM)

## CC[C@H]1OC(=O)[C@H](C)[C@@H](O[C@H]2C[C@@](C)(OC)[C@@H](O)[C@H](C)O2)[C@H](C)[C@@H](O[C@@H]2O[C@H](C)C[C@H](N(C)C)[C@H]2O)[C@](C)(O)C[C@@H](C)C(=O)[C@H](C)[C@@H](O)[C@]1(C)O [ERYTHROMYCIN]
Cutibacterium acnes [3]
  MIC50: < 1 µg/mL
  MIC90: < 1 µg/mL

## Cc1cc(C)c2c(=O)n(CCOCCOc3ccccc3)sc2n1
Vero
  IC50: 4.1 µg/mL (≈ 11.9 µM)
[6]
  Selectivity Index: 0.68
[7]
  MIC99: 6.25 µg/mL (≈ 18.1 µM)
[8]
  inhibition of growth at 6.25 µg/mL: 100%

## Cc1cc(C)c2c(=O)n(CC(=O)N3CCN(C)CC3)sc2n1
Vero
  IC50: 7 µg/mL (≈ 21.8 µM)
[6]
  Selectivity Index: 1.12
[7]
  MIC99: 6.25 µg/mL (≈ 19.5 µM)
[8]
  inhibition of growth at 6.25 µg/mL: 100%

## Cc1cc(C)c2c(=O)n(CN(Cc3ccccc3)Cn3sc4nc(C)cc(C)c4c3=O)sc2n1
Cutibacterium acnes [19]
  Activity: 10%
[8]
  inhibition of growth at 6.25 µg/mL: 6%

## Cc1cc(C)c2c(=O)n(CCCN3CCN(c4cccc(Cl)c4)CC3)sc2n1
Mycobacterium avium [15]
  growth inhibition (GI): inactive
Vero
  IC50: 3.3 µg/mL (≈ 7.91 µM)
[6]
  Selectivity Index: 0.53
[7]
  MIC99: 6.25 µg/mL (≈ 15 µM)
[8]
  inhibition of growth at 6.25 µg/mL: 100%

## Cc1cc(C)c2c(OCCOCCOc3ccccc3)nsc2n1
Cutibacterium acnes [1]
  growth inhibition (GI): inactive
[2]
  growth inhibition (GI): inactive

## O=c1c2ccccc2sn1CO
[18]
  growth inhibition (GI): 100%
  MIC: 12.5 µg/mL (≈ 69 µM)

## COc1ccc(CN(Cn2sc3nc(C)cc(C)c3c2=O)Cn2sc3nc(C)cc(C)c3c2=O)cc1OC
[11]
  growth inhibition (GI): inactive
Cutibacterium acnes [5]
  Activity: 10%
[13]
  inhibition (INH): 21%
[8]
  inhibition of growth at 6.25 µg/mL: 8%

## CCCCNC(=O)OCCOc1nsc2nc(C)cc(C)c12
[11]
  growth inhibition (GI): inactive
Cutibacterium acnes [20]
  Activity: > 50%
[2]
  growth inhibition (GI): inactive
[4]
  MIC50: 125 µg/mL (≈ 386 µM)

## Cc1cc(C)c2c(=O)n(CN3CCN(c4ccc([N+](=O)[O-])cc4)CC3)sc2n1
[10]
  MIC: < 1 µg/mL
Cutibacterium acnes [1]
  growth inhibition (GI): inactive
[11]
  growth inhibition (GI): inactive
Mycobacterium avium [12]
  MIC: < 1 µg/mL
[4]
  MIC50: 197 µg/mL (≈ 493 µM)

## Cc1cc(C)c2c(OCCOC(=O)Nc3ccccc3)nsc2n1
Cutibacterium acnes [1]
  growth inhibition (GI): inactive
[11]
  growth inhibition (GI): inactive
[2]
  growth inhibition (GI): inactive

## Cc1cc(C)c2c(=O)n(CN(Cc3ccc(Cl)cc3)Cn3sc4nc(C)cc(C)c4c3=O)sc2n1
Cutibacterium acnes [1]
  growth inhibition (GI): inactive
[2]
  growth inhibition (GI): inactive

## CCCCNC(=O)OCCn1sc2nc(C)cc(C)c2c1=O
Cutibacterium acnes [1]
  growth inhibition (GI): inactive
[11]
  growth inhibition (GI): inactive
[2]
  growth inhibition (GI): inactive
[4]
  MIC50: 125 µg/mL (≈ 386 µM)

## Cc1cc(C)c2c(=O)n(CCOC(=O)Nc3ccccc3)sc2n1
Cutibacterium acnes [1]
  growth inhibition (GI): inactive
[11]
  growth inhibition (GI): inactive
[13]
  inhibition (INH): 42%
[8]
  inhibition of growth at 6.25 µg/mL: 12%

## Cc1cc(C)c2c(=O)n(CCOC(=O)NC(C)(C)C)sc2n1
[2]
  growth inhibition (GI): inactive
[21]
  Activity: 10%
Cutibacterium acnes [3]
  MIC90: 3.2 µg/mL (≈ 9.89 µM)
